From PubChem
TRPC4 act: activators of mouse TRPC4 channel | Q9QUQ5 | HEK293 TRPC4beta/mu-opioid, Fluo4 calcium fluorescence; active compounds read high | B-score at 10 µM | 310,000 tested, 0.49% active;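 active means B-score above 5 SD of library B-scores, and initial fluorescence ratio not above library mean plus 5 SD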;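 further: positive B-score marks a calcium rise read as TRPC4 activation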
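system = HEK293 cells stably co-expressing mouse TRPC4beta and mu-opioid receptor | schedule = Fluo4 dye loading 45 min at room temperature, 110 s recording | measure = B-scored integrated calcium fluorescence ratio | signal = Fluo4 calcium-sensitive dye fluorescence, kinetic, 1 Hz baseline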
TRPC6 inh: blocks the mouse TRPC6 cation channel; HEK293-TRPC6, membrane potential dye, ACh-evoked depolarization; active compounds read low; AID 2553; 310,000 tested, 1.1% active; B-score at 10 µM; Q61143;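 active means B-score under library mean minus 3 SD, initial fluorescence not abnormally high, positive integrated signal ratio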;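 further: B-score derived from integrated fluorescence ratio over the kinetic read; more negative B-score means stronger inhibition of depolarization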
TRPC4 potent: allosteric potentiators of mouse TRPC4 channel; AID 2227; 310,000 tested, 0.42% active; HEK293 TRPC4beta/mu-opioid, DAMGO EC20, Fluo-4 Ca2+ flux; active compounds read high; Q9QUQ5; B-score at 10 µM;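 active means B-score of calcium response area above 5 SD of library B-scores, with initial fluorescence ratio within 5 SD of library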
TRPC6 activator: activators of mouse TRPC6 channel; 310,000 tested, 0.13% active; Q61143; B-score at 10 µM; HEK293-TRPC6 membrane potential dye fluorescence; active compounds read high;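 active means B-score of the integrated fluorescence ratio above library mean plus 3 SD, and starting fluorescence ratio within library mean plus 5 SD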;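 further: higher score means more depolarization so channel activation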
DSG3 Ab inh: inhibitors of pemphigus antibody binding to human desmoglein-3. P32926. DSG3-coupled beads, scFv-anti-DSG3-GFP binding, flow cytometry; active compounds read low. binding (percent of control), % at 10 µM. 310,000 tested, 0.48% active. AID 588358;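 active means binding more than 3 SD below its plate's average and above zero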;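 further: hits lower antibody fragment binding to DSG3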
Target sequence (P32926 whole entry, looked up, the tested form may be a part): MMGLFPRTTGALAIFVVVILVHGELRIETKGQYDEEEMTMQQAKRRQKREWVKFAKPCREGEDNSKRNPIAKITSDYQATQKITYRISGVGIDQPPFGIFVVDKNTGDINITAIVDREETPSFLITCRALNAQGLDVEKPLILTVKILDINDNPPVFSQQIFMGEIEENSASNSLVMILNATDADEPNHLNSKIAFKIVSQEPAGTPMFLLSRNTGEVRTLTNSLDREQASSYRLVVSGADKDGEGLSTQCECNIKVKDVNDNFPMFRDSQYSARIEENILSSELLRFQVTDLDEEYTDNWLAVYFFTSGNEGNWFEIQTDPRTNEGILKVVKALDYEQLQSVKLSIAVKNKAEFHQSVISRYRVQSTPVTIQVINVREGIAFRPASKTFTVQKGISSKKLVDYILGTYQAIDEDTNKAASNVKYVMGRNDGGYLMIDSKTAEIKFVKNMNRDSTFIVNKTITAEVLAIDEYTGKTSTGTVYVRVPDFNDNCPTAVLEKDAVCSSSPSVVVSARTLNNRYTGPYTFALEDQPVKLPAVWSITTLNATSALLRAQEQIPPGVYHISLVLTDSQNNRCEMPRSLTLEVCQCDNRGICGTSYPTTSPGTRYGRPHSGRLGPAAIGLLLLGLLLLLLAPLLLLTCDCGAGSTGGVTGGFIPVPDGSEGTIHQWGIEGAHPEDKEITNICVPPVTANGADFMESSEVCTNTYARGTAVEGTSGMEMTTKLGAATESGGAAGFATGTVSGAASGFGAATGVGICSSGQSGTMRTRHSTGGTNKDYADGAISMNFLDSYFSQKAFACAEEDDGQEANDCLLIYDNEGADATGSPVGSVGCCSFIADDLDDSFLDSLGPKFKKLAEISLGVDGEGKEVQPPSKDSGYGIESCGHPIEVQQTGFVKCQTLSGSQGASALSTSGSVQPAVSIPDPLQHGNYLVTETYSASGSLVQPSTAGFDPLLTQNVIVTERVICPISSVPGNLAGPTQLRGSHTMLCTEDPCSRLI
TRPC4 block: TRPC4 (mouse) channel inhibition. HEK293 TRPC4beta/mu-opioid, DAMGO-evoked Fluo4 calcium flux; active compounds read low. B-score at 10 µM. 300,000 tested, 0.39% active. AID 2247;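 active means B-score over 3 SD under the library average, no early fluorescence shift, positive overall ratio signal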
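Assay system: TRPC4beta/mu-opioid receptor HEK293 cell line; compound dosing: single concentration per test compound; detection: Fluo4 Ca2+ flux fluorescence; evaluation: per-well B score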
Numbers stand for hits; i = inactive; nt = not tested or not shown; ! = not active in a repeat. Shown are actives, neighbours in structure and some others; about 2.5% of the full set was active somewhere.

SMILES	TRPC4 act	TRPC6 inh	TRPC4 potent	TRPC6 activator	DSG3 Ab inh	TRPC4 block
CCOC(=O)C1(CCc2ccccc2)CCN(Cc2cccc3c2OCO3)CC1	i	i	i	i	i	-6
COc1ccc(CC(C)NC2CCCCCC2)cc1 (stereo not drawn)	i	i	i	i	i	i
CN1CCN(c2ccc(NC(=O)Oc3ccccc3)cc2)CC1	i	i	i	i	i	i
CCC(CO)NC(=O)C1C=C2c3cccc4[nH]cc(c34)CC2N(C)C1 (stereo not drawn)	73	i	i	i	i	i
O=C1NC(=O)C(=Cc2ccc(-c3ccc(Cl)cc3)o2)C(=O)N1	i	i	i	i	72	i
CCc1ccc(CN2CCN(Cc3cc(Br)ccc3O)CC2)cc1	i	i	i	i	i	i
CCC(CC)NC1CCCCC1OC (stereo not drawn)	i	i	i	i	i	i
CCOP(=O)(OCC)C(NC(=O)c1cccc([N+](=O)[O-])c1)C(Cl)(Cl)Cl (stereo not drawn)	i	i	i	i	83	i
O=C1C2(c3ccccc3)CN3CN(C2)CC1(c1ccccc1)C3	i	i	i	i	i	i
COc1ccc(OC)c(N2C(=O)NC(=O)/C(=C/c3ccc([N+](=O)[O-])s3)C2=O)c1	i	i	i	i	i	i
CCCCn1c(O)c(C(C)=NCCc2c[nH]c3ccccc23)c(=O)[nH]c1=O	i	i	i	i	nt	i
C=CCOC(=O)C1C(C(=O)O)C2(Cl)C(Cl)=C(Cl)C1(Cl)C2(Cl)Cl (stereo not drawn)	nt	nt	nt	nt	i	nt
CC(=O)N1CCC(N2CCCC(C(=O)c3cccc(Cl)c3)C2)CC1 (stereo not drawn)	i	-5.7	i	i	i	i
Cc1nc2ccccc2c(=O)n1-c1c(Cl)cccc1Cl	nt	nt	nt	nt	i	nt
CC(C)CN(CC(C)C)c1ccc(C=C2C(=O)NC(=S)NC2=O)cc1[N+](=O)[O-]	i	i	i	i	i	-7
COc1ccc(C(CNC(=O)Cc2ccc(Cl)c(Cl)c2)N(C)C)cc1 (stereo not drawn)	173	i	i	i	i	i
CCC(=NC1CCN(Cc2ccccc2)CC1)c1c(O)[nH]c(=O)[nH]c1=O	i	i	10	i	nt	i
Clc1ccccc1CN1CCNCC1	i	i	i	i	i	i
CCOP(=S)(NN(Cc1ccccc1)C(=O)c1ccccc1)OCC	i	i	i	i	i	i
NC(=O)c1ccc(N=Cc2c(O)n(Cc3ccco3)c(=O)[nH]c2=O)cc1	i	i	i	i	79	i
CC[C@@H](CO)NC(=O)[C@@H]1C=C2c3cccc4c3c(cn4C)C[C@H]2N(C)C1	154!	i	i	i	i	i
CCN(CC)c1ccc(C=C2C(=O)NC(=S)NC2=O)cc1	i	i	i	i	i	i
O=C(O)CCC(=O)NCCC1=c2ccccc2=N/C1=C\c1c(O)n(Cc2ccc(F)cc2)c(=S)[nH]c1=O	i	i	i	i	67	i
Cc1ccc(NC(=S)NCCc2cnc[nH]2)cc1C	225	i	i	i	i	i
C/C(=N\N1CCCCC1c1cccnc1)c1c(O)n(C2CCCCC2)c(=S)[nH]c1=O (stereo not drawn)	i	i	i	i	nt	i
SMILES	TRPC4 act	TRPC6 inh	TRPC4 potent	TRPC6 activator	DSG3 Ab inh	TRPC4 block
CN1CCN(Cc2cc(=O)n3ccsc3n2)CC1	i	i	27	i	i	i
Clc1ccc(CN2CCNCC2)cc1	54	i	i	i	i	i
CCOC(=O)C1(CCc2ccccc2)CCN(Cc2csc(C(C)=O)c2)CC1	49	i	i	i	i	i
CC[C@@H](CO)NC(=O)[C@@H]1C=C2c3cccc4[nH]cc(c34)C[C@H]2N(C)C1	nt	nt	nt	nt	i	nt
CC(C)(C)c1ccc(C(=O)C2CCCN(C3CCC3)C2)cc1 (stereo not drawn)	57	i	i	i	i	i
COC(=O)C1=C(c2ccc(S(C)(=O)=O)cc2)C[C@@H]2CC[C@H]1N2C(=O)NCc1ccc(C(F)(F)F)cc1	i	i	i	i	i	i
CC1(C)CSC(=NCc2ccccc2)N1	68	i	i	i	i	i
COc1ccc(O)c(CN2CCCC(C(=O)c3ccccc3SC)C2)c1 (stereo not drawn)	i	i	i	i	i	-6
O=C(COc1ccc(Cl)cc1Cl)N1CCN(C/C=C/c2ccccc2)CC1	i	i	13	i	i	i
CC(Cc1ccccc1)NCc1ccccc1O (stereo not drawn)	i	i	i	i	nt	i
CN1CCCC(C(=O)c2ccc(Cl)cc2)C1 (stereo not drawn)	126	i	i	i	i	-9
CCC1=Nc2cc(C(=O)N3CCC4(CC3)OCCO4)ccc2Sc2ccc(C)cc21	i	i	i	i	i	-6
Cc1c(N)c(C)c([N+](=O)[O-])c(C)c1[N+](=O)[O-]	i	i	i	i	i	-6
CN1C2CCC1CC(OC(=O)c1cc(Cl)cc(Cl)c1)C2 (stereo not drawn)	i	i	13	i	i	i
CC(Cc1ccccc1)NCC(=O)Nc1cc(N(C)C)nc2ccccc12 (stereo not drawn)	i	i	i	i	i	-6
C[C@@H]1CN([C@H](C)CO)C(=O)c2c(c3ccccc3n2C)-c2ccccc2CO[C@H]1CN(C)Cc1ccc2c(c1)OCCN2C	nt	nt	nt	nt	i	nt
NS(=O)(=O)OC(CCc1ccccc1)C(Cl)(Cl)Cl (stereo not drawn)	i	i	12	i	i	i
CN(C)C(Cc1ccccc1)C(=O)c1c[nH]c2ccccc12 (stereo not drawn)	i	i	i	i	i	i
Fc1cccc(C2NCCc3[nH]cnc32)c1 (stereo not drawn)	162	i	i	i	i	i
COc1cc(C(=O)OC2C[C@H]3CC[C@@H](C2)N3C)ccc1O (stereo partly drawn)	i	i	i	i	i	i
CCN(CC)C(=O)c1ccc(NC(=O)c2cccc(C(F)(F)F)c2)cc1	i	i	i	i	i	i
Cc1ccccc1CN1CCNCC1	i	i	15	i	i	i
CCN1CCN(Cc2cc(Br)ccc2O)CC1	i	i	23	i	nt	i
COC(=O)C1=C(C)NC(=S)NC1c1ccc(N(CCCl)CCCl)cc1Cl (stereo not drawn)	nt	nt	nt	nt	i	nt
C=CCn1c(O)c(C=NCCN2CCOCC2)c(=O)[nH]c1=S	i	i	10	i	nt	i
